Results reported in ChEMBL document CHEMBL4396915, “Synthesis of new thiazolyl-pyrazolyl-1,2,3-triazole derivatives as potential antimicrobial agents” (2019).
≈ marks a conversion by molar mass, not a printed value. Calls of active or inactive are those of the source. No cut-off for these calls is given here.

What was measured:
Aspergillus niger [1] = assay: Inhibition of CYP51 in Aspergillus niger NCIM 504 cells assessed as decrease in ergosterol biosynthesis at 31.5 ug/ml incubated for 72 hrs by spectrophotometric analysis
Outline: (§1)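 A. niger inoculated into potato dextrose broth with compound, untreated control, shaken 72 h at 37 C. Cells centrifuged, washed and pellet wet weight taken. Saponified in 25% alcoholic KOH 1 h at 85 C, then sterols extracted into n-heptane. Extract diluted fivefold in ethanol and scanned at 240-300 nm. Ergosterol computed as % of wet weight from A281.5 and A230, in duplicate.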

Proteus mirabilis = assay: Antibacterial activity against Proteus mirabilis NCIM 2388 assessed as zone of inhibition at 80 ug/well incubated for 24 to 48 hrs by agar well diffusion method; type: functional
Outline: (§2)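 Strains from NCIM kept on nutrient agar slants at 4 C and grown overnight at 37 C in nutrient broth. 500 microlitres of 24-48 h culture swabbed onto nutrient agar. Compounds in DMSO loaded into 5 mm wells, with a DMSO vehicle plate and streptomycin reference. Incubated 24-48 h at 37 C. Zone of inhibition measured in mm and averaged over 4 replicates.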

Aspergillus niger [2] = assay: Antifungal activity against Aspergillus niger NCIM 504 assessed as inhibition of fungal growth incubated for 48 to 72 hrs by broth microdilution susceptibility method; type: functional
Outline: (§3)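 Tube micro-dilution in Sabouraud liquid medium. Stocks were made in DMSO and serially diluted twofold in broth to final […]. Tubes inoculated with organisms grown in potato dextrose broth and held 48-72 h at 30 C. MIC is the lowest concentration with no growth. DMSO and uninoculated-media controls were included, in triplicate.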

Aspergillus niger [3] = assay: Antifungal activity against Aspergillus niger NCIM 504 assessed as zone of inhibition at 80 ug/well incubated for 48 to 72 hrs by agar well diffusion method; type: functional; conditions: for zone of inhibition at 80 µg/disc: read-out: IZ
Outline: (§4)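 Fungi kept on potato dextrose agar slants and grown in potato dextrose broth. 500 microlitres of 48-72 h spore suspension swabbed onto Mueller Hinton agar. Compounds in DMSO loaded into 5 mm wells, with a DMSO vehicle plate and fluconazole/ravuconazole positive-control plate. Incubated 48-72 h at 30 C. Clear zone measured in mm, mean of five replicates.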

Candida albicans [4] = assay: Antifungal activity against Candida albicans NCIM 3100 assessed as inhibition of fungal growth incubated for 48 to 72 hrs by broth microdilution susceptibility method; type: functional; outline: as §3
Candida albicans [5] = assay: Antifungal activity against Candida albicans NCIM 3100 assessed as zone of inhibition at 80 ug/well incubated for 48 to 72 hrs by agar well diffusion method; type: functional; conditions: read-out: IZ; outline: as §4
Aspergillus niger [6] = assay: Inhibition of CYP51 in Aspergillus niger NCIM 504 cells assessed as ergosterol synthesis measured per gram wet weight at 31.5 ug/ml incubated for 72 hrs by spectrophotometric analysis (reference value: 0.0000290836%); set-up: scale not given: the % may be the effect or the level left; outline: as §1
[7] = tested on: Staphylococcus epidermidis; assay: Antibacterial activity against Staphylococcus albus NCIM 2178 assessed as zone of inhibition at 80 ug/well incubated for 24 to 48 hrs by agar well diffusion method; type: functional; conditions: for zone of inhibition at 80 µg/disc: read-out: IZ; outline: as §2
Escherichia coli = assay: Antibacterial activity against Escherichia coli NCIM 2574 assessed as zone of inhibition at 80 ug/well incubated for 24 to 48 hrs by agar well diffusion method; type: functional; conditions: for zone of inhibition at 80 µg/disc: read-out: IZ; outline: as §2
Rhodotorula glutinis [8] = assay: Antifungal activity against Rhodotorula glutinis NCIM 3168 assessed as inhibition of fungal growth incubated for 48 to 72 hrs by broth microdilution susceptibility method; type: functional; outline: as §3
Rhodotorula glutinis [9] = assay: Antifungal activity against Rhodotorula glutinis NCIM 3168 assessed as zone of inhibition at 80 ug/well incubated for 48 to 72 hrs by agar well diffusion method; type: functional; conditions: read-out: IZ; outline: as §4

Structure (SMILES)	inhibition (Aspergillus niger [1])	inhibition zone (IZ) (Proteus mirabilis)	MIC (Aspergillus niger [2]) [µg/mL]	zone of inhibition at 80 µg/disc (Aspergillus niger [3]) [mm]	MIC (Candida albicans [4])	zone of inhibition at 80 µg/disc (Candida albicans [5]) [mm]	Activity (Aspergillus niger [6]) [%]	zone of inhibition at 80 µg/disc [7] [mm]	zone of inhibition at 80 µg/disc (Escherichia coli) [mm]	MIC (Rhodotorula glutinis [8])	zone of inhibition at 80 µg/disc (Rhodotorula glutinis [9]) [mm]	inhibition zone (IZ) [7]	inhibition zone (IZ) (Aspergillus niger [3])	inhibition zone (IZ) (Escherichia coli)
Cc1nc(-c2ccc(F)cc2)sc1-c1nn(-c2ccccc2)cc1-c1cn(Cc2ccc(F)cc2)nn1	Active	inactive	31.2 (≈ 61.2 µM)	11	125 µg/mL (≈ 245 µM)	12.8	0	11.8	12.2	62.5 µg/mL (≈ 122 µM)	13.3			
Cc1nc(-c2ccc(F)cc2)sc1-c1nn(-c2ccccc2)cc1-c1cn(Cc2ccccc2)nn1	Active	inactive	31.2 (≈ 63.4 µM)	15.8	125 µg/mL (≈ 254 µM)	16.2	0	12.2	11.8	62.5 µg/mL (≈ 127 µM)	16			
Cc1ccc(-c2nc(C)c(-c3nn(-c4ccccc4)cc3-c3cn(Cc4ccc(Cl)cc4)nn3)s2)cc1	Active	inactive	31.2 (≈ 59.7 µM)	16	inactive	10	0	12	13.6	62.5 µg/mL (≈ 119 µM)	19			
Cc1ccc(Cn2cc(-c3cn(-c4ccccc4)nc3-c3sc(-c4ccccc4)nc3C)nn2)cc1		inactive	31.2 (≈ 64 µM)	14	inactive	11.8			10	inactive	19.5	inactive		
Cc1ccc(Cn2cc(-c3cn(-c4ccccc4)nc3-c3sc(-c4ccc(F)cc4)nc3C)nn2)cc1	Active	inactive	31.2 (≈ 61.7 µM)	13	inactive	12.2	0	13.7	9.6	62.5 µg/mL (≈ 123 µM)	16.2			
Cc1ccc(-c2nc(C)c(-c3nn(-c4ccccc4)cc3-c3cn(Cc4ccc(Br)cc4)nn3)s2)cc1		inactive	31.2 (≈ 55.1 µM)	14.4	125 µg/mL (≈ 220 µM)	14		12.2	11	62.5 µg/mL (≈ 110 µM)	18.8			
Cc1nc(-c2ccc(Cl)cc2)sc1-c1nn(-c2ccccc2)cc1-c1cn(Cc2ccc(Cl)cc2)nn1		inactive	125 (≈ 230 µM)	12.3	inactive	11.3		11.5	9.8	62.5 µg/mL (≈ 115 µM)	14			
Cc1nc(-c2ccc(Br)cc2)sc1-c1nn(-c2ccccc2)cc1-c1cn(Cc2ccc(F)cc2)nn1		inactive	62.5 (≈ 109 µM)	17	125 µg/mL (≈ 219 µM)	12		12	11.8	62.5 µg/mL (≈ 109 µM)	11.7			
Cc1ccc(-c2nc(C)c(-c3nn(-c4ccccc4)cc3-c3cn(Cc4ccc(F)cc4)nn3)s2)cc1		inactive	62.5 (≈ 123 µM)	16.3	inactive	12.5		11.2	10.6	125 µg/mL (≈ 247 µM)	16.2			
Cc1nc(-c2ccc(Br)cc2)sc1-c1nn(-c2ccccc2)cc1-c1cn(Cc2ccccc2)nn1		inactive	62.5 (≈ 113 µM)	13.4	125 µg/mL (≈ 226 µM)	14.6		14.6	11.5	62.5 µg/mL (≈ 113 µM)	16.2			
Cc1nc(-c2ccc(Cl)cc2)sc1-c1nn(-c2ccccc2)cc1-c1cn(Cc2ccccc2)nn1		inactive	31.2 (≈ 61.4 µM)	12.3	500 µg/mL (≈ 982 µM)	15.2		11	12.8	125 µg/mL (≈ 246 µM)	15.2			
Cc1ccc(Cn2cc(-c3cn(-c4ccccc4)nc3-c3sc(-c4ccc(C)cc4)nc3C)nn2)cc1	Active	inactive	31.2 (≈ 62.2 µM)		62.5 µg/mL (≈ 124 µM)	13	0	14.4	10.2	125 µg/mL (≈ 249 µM)	22.3		inactive	
Cc1nc(-c2ccccc2)sc1-c1nn(-c2ccccc2)cc1-c1cn(Cc2ccc(Cl)cc2)nn1		inactive	31.2 (≈ 61.4 µM)	13.6	inactive	11.5		12.2	13.2	62.5 µg/mL (≈ 123 µM)	19			
OC(Cn1cncn1)(Cn1cncn1)c1ccc(F)cc1F [FLUCONAZOLE]		inactive	7.81 (≈ 25.5 µM)	18.4	7.81 µg/mL (≈ 25.5 µM)	20.2				7.81 µg/mL (≈ 25.5 µM)	25.3	inactive		inactive
Cc1nc(-c2ccc(Cl)cc2)sc1-c1nn(-c2ccccc2)cc1-c1cn(Cc2ccc(F)cc2)nn1		inactive	62.5 (≈ 119 µM)	12.5	250 µg/mL (≈ 474 µM)	13.8		11.3	12.2	125 µg/mL (≈ 237 µM)	20			
Cc1nc(-c2ccc(F)cc2)sc1-c1nn(-c2ccccc2)cc1-c1cn(Cc2ccc(Br)cc2)nn1		inactive	125 (≈ 219 µM)	16.8	125 µg/mL (≈ 219 µM)	14.4		11.4		62.5 µg/mL (≈ 109 µM)	16.5			inactive
C[C@@H](c1nc(-c2ccc(C#N)cc2)cs1)[C@](O)(Cn1cncn1)c1ccc(F)cc1F [RAVUCONAZOLE]		inactive	31.2 (≈ 71.4 µM)	20.2	7.81 µg/mL (≈ 17.9 µM)	28.6				15.6 µg/mL (≈ 35.7 µM)	20.1	inactive		inactive
Cc1ccc(Cn2cc(-c3cn(-c4ccccc4)nc3-c3sc(-c4ccc(Br)cc4)nc3C)nn2)cc1		inactive	31.2 (≈ 55.1 µM)	12.4	inactive	14.6		12.6	11.6	125 µg/mL (≈ 220 µM)	13.3			
